System: MS2 coat protein
Assay: apparent Kd, MS2 coat protein; higher = weaker binding; RNA-MaP array; FMN 200 µM where present
Summary of the method: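 Stalled E. coli RNA polymerase transcribed the designs on Illumina sequencing-chip clusters. SNAP-549-labelled MS2 coat protein was titrated from 0.7 or 1.5 nM, doubling to 3 µM, without and then with constant ligand, in 100 mM Tris-HCl pH 7.5, 80 mM KCl, 4 mM MgCl2, BSA, DTT, yeast tRNA and Tween-20. Per-cluster binding curves were fitted to green signal normalised to red-channel RNA signal and control-cluster median Fmax. The apparent Kd is the median of the filtered fits.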

[1] = designed as: OFF switch for flavin mononucleotide, no ligand
[2] = ligand present: flavin mononucleotide, designed as: OFF switch for flavin mononucleotide
[3] = designed as: ON switch for flavin mononucleotide, no ligand
[4] = ligand present: flavin mononucleotide, designed as: ON switch for flavin mononucleotide

Row | Sequence | apparent Kd [1] [nM] | apparent Kd [2] [nM] | apparent Kd [3] [nM] | apparent Kd [4] [nM]
1 | GGUACUCAAAGAGUACCAAUACGAACAUGAGGAUCACCCAUGUAGGAUAUGCUACUCAAAGAGUAGCAGAAGGACAUGUGCUUU | 38.8 | 252 | – | –
2 | UGUACGUGAGGAUAUGGACGUAUCGAAGACAAGCUACGAUACCAGAAGGUACAUGAGGAUCACCCAUGUGGUUC | 376 | 370 | – | –
3 | GCCUCACAUGAGGAUCACCCAUGUCAGGAUAUCUAACGCGAGGUGCAGGCACUUCGUGAGAGAAGGGACGUCAA | 20.3 | 34.4 | – | –
4 | GUGGCUCCCACAGGAUAUCCACAUGAGGAUCACCCAUGUCUAAUUAACAAAGGAGAAGGGUGGGACAAUUCUGGUGACUGAGAA | – | – | 30.1 | 4.89
5 | GGACGUCCCAUUAACAUGAGGAUCACCCAUGUCAAAAGACAUGAGGAUAUGCUACCUAAUUGGUAGCAGAAGGCAUGGACGUCC | – | – | 878 | 85.4
6 | AAAAGACAUGAGGAUCACCCAUGUAAAAACAUAGGAGGAUAUGUUUGGAAACUAGACUGAACAGAAGGCCUUUGUC | – | – | 22.9 | 17
7 | GGCCCACAUGAGGAUCACCCAUGUGAGGAUAUGUUAGUUUCGGCGAAAGCCGAAAUUAACAGAAGGCACAGGCC | 11.7 | 13.6 | – | –
8 | UAAAUGUGAGGAUAUUCGAAUAACUCGGAGACGAGUUGUUCGGAGAAGGCACAUGAGGAUCACCCAUGUUCCUU | 22.5 | 216 | – | –
9 | CCACGUCUCAUUAACAUGAGGAUCACCCAUGUCAAAAGACAUGAGGAUAUGGAUCCUAAUUGGAUCCAGAAGGCAUGGACGUGG | – | – | 516 | 59.4
10 | ACCAAUGCAGGAUAUACAUGAGGAUCACCCAUGUAUAACCUACAUAGGUGAUCCUCAUGUAGAAGGGCAUUGGA | 12.8 | 10 | – | –
11 | AUAGGAUGAGGUGACGUACAUGAGGAUCACCCAUGUUUGACACAGGAUAUCCCGCGACUUGGUUUGGAGAAGGGUGGCAGACAA | 164 | 119 | – | –
12 | CGUUGGUCAGGAUAUGGUGGGCUGGUCGCGCGGCCGGGUGGCUAGAAGGGACAUGAGGAUCACCCAUGUACGGC | 21.5 | 40.5 | – | –
13 | UUCGGACUAUCAGGAUAUGGUGUAGCCUAGUAAAGGACAUGAGGAUCACCCAUGUACCAUUGGUGCCAGAAGGGAUGAUCCUAC | – | – | 141 | 55.3
14 | GGUGCGUAUGUGAGGAUAUGCUGGUCCUUGGCUCGGCAGAAGGCACAUGAGGAUCACCCAUGUGGUGUCGUGCC | 16.9 | 37.7 | – | –
15 | CGCAGGAUACAGAAGGAGUUAUUGAGAGGUUUACUAGGAUAUGUUCACAUGAGGAUCACCCAUGUCAUAUGGUUUUUUAUUGCG | 12.5 | 11.7 | – | –
16 | AUCAGCUCGUCAGGAUAUACAUUACUGCUUCGGCAGUGUAUUAAGAUCACAUGAGGAUCACCCAUGUAGAAGGGACGAGCUGAU | 23.2 | 124 | – | –
17 | GUAGCUAUCGGAGGAUAUUCAUGAUACAUGAGGAUCACCCAUGUUAAAUUGGGAGAAGGCCGAUAGCUACAAGAGCGAAAGCUC | – | – | 14.8 | 5.54
18 | AUACAUGAGGAUCACCCAUGUAAUUAAUUAAUUAAUAAGAUCAAGGAUAUCAGCUCGAUUAGAGCUGAGAAGGUGAUCACAUGU | – | – | 417 | 306
19 | UGCCCUCUUAAGGAUAUAUUGGACGAGCGACCAAUAGAAGGUGGGACAUGAGGAUCACCCAUGUGCAGACAUCC | 23.2 | 22.7 | – | –
20 | UUUUAUAAUACCUCAUGUACAUGAGGAUCACCCAUGUUAACUAAGGAUAUAUAUAAAUUAAUAAUGUAGAAGGUAGUAAUAUUU | 16.5 | 14.3 | – | –
21 | GUACUGAAGCUUUGCUUUAGUCGUACAUGAGGAUCACCCAUGUAGGAUAUGGUAGGCUUUGCCUACUAGAAGGAUAGAGUGAUC | 89.2 | 33.9 | – | –
22 | GAGUGACAUGAGGAUCACCCAUGUGAGGAUAUCGGACGGACCAAAUUAACAAUUUUUGCGAGAAGGCACAUCGG | 59.5 | 72.4 | – | –
23 | GGAUUACAUGAGGAUCACCCAUGUGAGGAUAUCGAUGUCCUCAAUGGAGUGCGGGACUCGAGAAGGCACUUGGA | 338 | 168 | – | –
24 | ACGGAACAUGAGGAUCACCCAUGUAUCUGAAAUAUGGACUCACAGGAUAUCCAGAGUUGCCAAUCGGAGAAGGGUGACUCCAGA | – | – | 20.1 | 16.7
25 | AACCUAUUACAGAAGGCCAGCUACAUGAGGAUCACCCAUGUCGAGUCAUGGAGGAUAUGUAGUAAUUUACACGCGGGUGAGUAC | – | – | 51.6 | 6.25
26 | AUUUAGAGAGGAUAUAUUAUGUGAAACAUGAGGAUCACCCAUGUAAUAUGAUGGAUAUAAAUAGAAGGCUCAUUUA | 33 | 24.4 | – | –
27 | GGACGUCUCAUUUACAUGAGGAUCACCCAUGUCGAUAGACAUGAGGAUAUGGAUCCGAAUCGGAUCCAGAAGGCAUGGACGUCC | – | – | 1130 | 63.4
28 | UUGGACGUCGUAGGAUAAGUAGGAUAUUCCUACAUGAGGAUCACCCAUGUUGACAUGGAAGAAGGACAGAAGGACGAUGUCCAU | – | – | 96.2 | 4.48

Row | Sequence | apparent Kd [1] [nM] | apparent Kd [2] [nM] | apparent Kd [3] [nM] | apparent Kd [4] [nM]
29 | GUGCACACUCGAGGAUAUCGGAGAGUUCUCCUUCGAGAAGGCGAUUCGUGCCGUGUUAUUCUGGACAUGAGGAUCACCCAUGUG | – | – | 84.2 | 32.4
30 | AAACAGGCAGGAUAUACAUGAGGAUCACCCAUGUGCAUAAACUGGCUGCGUCCGAAUCGUAGAAGGGCCUGCAU | 502 | 126 | – | –
31 | CCCUGAGACCGGUUAAUUGGCUGAUAGGAUAUCCUCGGACAUGAGGAUCACCCAUGUUAACUAUUGGAGAAGGGUCAGCGAAAG | – | – | 448 | 216
32 | AAAGAACAUGAGGAUCACCCAUGUGAGGAUAUGCGAAAACCGCUGGCGCACCAGACGGGCAGAAGGCAUAUGGU | 75.6 | 92.5 | – | –
33 | UGUCGGAGCAGAGGAUAUACAUGAGGAUCACCCAUGUAAUAAAGUGAAGCCUGAAAACAGGCAAUGUAGAAGGCUGCUCCGACA | 11.5 | 85 | – | –
34 | UGGUACUAGGGAGGAUAUGGGAAGAUACAUGAGGAUCACCCAUGUUUAAGAAUGCCGAGAGGCAAAUAGAAGGCCCUAGUACCU | – | – | 658 | 85.4
35 | GUAGCAUACAGAGGAUAUUCAAACCGGAAACGGAACAUGAGGAUCACCCAUGUGGCGAAAGCCAGGGAGAAGGCUGAAUGCUAC | – | – | 44.5 | 16.8
36 | AGUUGGCGAGGAUAUACAUGAGGAUCACCCAUGUGAGAGAUACUAGUGAGGUCGAUUGGUAGAAGGCGCUGACA | 132 | 106 | – | –
37 | ACACAGCAAGGAUAUACAUGAGGAUCACCCAUGUGGUGGCCGUUACGGUAGGACUAGUGUAGAAGGUGCAGUGG | 519 | 177 | – | –
38 | GAGCUAUGAGGAUAUGCAUAGAUACGGAUUCGUGUAGUACUACAUGAGGAUCACCCAUGUAGAAGGCGUGGCUG | 18.5 | 20.5 | – | –
39 | CGCUACGUUUCGUAGCAGCUAGGUGAGGAUAUUCAAUUUUUCACAUGAGGAUCACCCAUGUAUGUGAAGAAGGCGCCUAGAAAU | – | – | 10.7 | 4.96
40 | AAAAAACAUGAGGAUCACCCAUGUCAGGAUAUCUGUAUUCAAUCCUCGGAUUGAAUACAGAGAAGGGACAUGGA | 42 | 22.8 | – | –
41 | AAUGUUUGAUUCCACUUAUACAUGAGGAUCACCCAUGUUAUCGAGGAUAUGCAUUAAAGUGUUUAGCAGAAGGCGAUGUAAUUG | 7.42 | 23.6 | – | –
42 | GAGUGACGAUUAGGAUAUAUAGUGAUAAUGAUAAUAGAAGGAAUUGACAUGAGGAUCACCCAUGUAGGACUAAUCCAGAGAGAG | – | – | 64.2 | 62.2
43 | GGAAGACAAAGUCUUCCAAUUCGAACAUGAGGAUCACCCAUGUAGGAUAUGCUACUCAAAGAGUAGCAGAAGGACAUGUGCUUU | 37.3 | 164 | – | –
44 | GAUAAAGGAGUAGGAUAUGCACAUGGUAGGCUUAUCUUUAUGGCGACAUGAGGAUCACCCAUGUUGCAGAAGGGCUUCCCAUUG | 34 | 25.9 | – | –
45 | AACUUGCGCACAGGAUAUCCACGGAGCGGACGUGGAGAAGGGUGACAUGAGGAUCACCCAUGUACGUAAGUCUGGAUCACUUCC | – | – | 116 | 42.3
46 | UGGUCAUGAUCAGGAUAUUAACAUGGGCUACAUUGAGAAGGGAUAGUGAGAUACGAACUGAACGACAUGAGGAUCACCCAUGUA | – | – | 59.7 | 44
47 | CACCGGCCCUAUGUGUUCUAGACAUGAGGAUCACCCAUGUAUAGAAGGGUCUUCGCGAAACGCAGACAGGAUAUGUACAGGAGU | 6.31 | 9.26 | – | –
48 | AUUGAGUGGUCAGGAUAUGUACGGCCUACCGCACAUGAGGAUCACCCAUGUCGCCAAGGAGGACGACAGAAGGGACAACGAAUG | – | – | 43.5 | 8.83
49 | AGUGUGUGGCAGGAUAUGCUAUUAAUUGGUGAAGCAGAAGGGUCUACAUGAGGAUCACCCAUGUAAGCGGUUGA | 39.7 | 190 | – | –
50 | GAUAGGAAGUAAGGAUAUAGACAUGAGGAUCACCCAUGUCUGUGCCGCGUGGAUGAAGGGAGUGUCUAGAAGGUACUGCUCUGU | 15.5 | 7.5 | – | –
51 | GCGCGCGCCGCAGGAUAUGGUUUGUUCGUUGAACCAGAAGGGCGACAUGAGGAUCACCCAUGUACAUGAGGAUCACCCAUGUGC | 59.2 | 51 | – | –
52 | AAUAACAGAGGAUAUACUAUUUUAUGUGUUUAUUGUUUUGAACAUGAGGAUCACCCAUGUAGAAGGCUGAUUAA | 41 | 58.7 | – | –
53 | AAGCUGGUAGGAUAUGCUAGGGCGAUUAAUACGCCGAUAGUACAUGAGGAUCACCCAUGUAGAAGGGCCAGAAA | 23.6 | 17.8 | – | –
54 | GUAUAUAGUGUGAGGAUAUGCUGGUCCUUGGAUCAGCAGAAGGCACAUGAGGAUCACCCAUGUAGUUAAAUAUA | 34.4 | 82 | – | –
55 | UUUAUAUUCAGAGGAUAUUGAUGUUGUAUUUUACAAGAAGGCUGAUUGUUUUGUAAUGUUAUUAUACAUGAGGAUCACCCAUGU | – | – | 22.1 | 15.6
